Where a chain is given by its changes, count along the chain named.
Experiments:
OATP1B1*1A = target: T1, OATP1B1*1A (Homo sapiens, UniProt Q9Y6L6); experiment: Uptake into transporter-transfected vs wild-type HEK293 cells; assay type: in vitro ADME; details: experiment 3, substrate 1 µM, 2 minutes
T1 sequence (Q9Y6L6 1-691): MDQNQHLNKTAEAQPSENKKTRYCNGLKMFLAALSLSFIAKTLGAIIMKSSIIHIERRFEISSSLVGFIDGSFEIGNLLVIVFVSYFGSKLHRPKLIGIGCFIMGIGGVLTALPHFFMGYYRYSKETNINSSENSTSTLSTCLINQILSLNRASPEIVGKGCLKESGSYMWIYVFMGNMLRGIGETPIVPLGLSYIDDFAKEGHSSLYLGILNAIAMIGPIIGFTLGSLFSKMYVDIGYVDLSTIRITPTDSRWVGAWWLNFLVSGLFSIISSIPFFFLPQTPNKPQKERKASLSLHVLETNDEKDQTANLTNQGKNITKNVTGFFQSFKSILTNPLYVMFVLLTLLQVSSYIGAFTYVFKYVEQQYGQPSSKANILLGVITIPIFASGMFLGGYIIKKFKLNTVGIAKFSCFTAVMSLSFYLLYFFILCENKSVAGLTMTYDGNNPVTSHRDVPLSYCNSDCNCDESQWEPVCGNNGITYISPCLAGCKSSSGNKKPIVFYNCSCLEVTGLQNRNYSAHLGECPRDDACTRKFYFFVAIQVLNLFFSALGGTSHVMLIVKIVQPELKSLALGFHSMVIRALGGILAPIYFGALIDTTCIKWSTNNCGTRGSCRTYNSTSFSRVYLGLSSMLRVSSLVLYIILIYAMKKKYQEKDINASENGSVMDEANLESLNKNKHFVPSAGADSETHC
Summary of the method: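 HEK293 cells stably transfected with OATP1B1*1A, OATP1B3 or OATP2B1, plus wild-type cells, were seeded on poly-D-lysine plates. Culture was 48 h at 37°C in DMEM with 10% FBS, pyruvate, nonessential amino acids and GlutaMAX. Test compound was 1 µM for 2 min; rosuvastatin probe was 1 µM over 2–4 min. Cells were washed four times in ice-cold buffer and lysed in methanol with internal standard. Readouts were uptake ratio versus wild-type and glucuronide/probe ratio of ratios; mean ± SD, n=3 in one experiment.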

OATP1B1*5 = target: T2, OATP1B1*5 (Homo sapiens, UniProt Q9Y6L6, V174A); experiment: Uptake into OATP1B1 variant-transfected vs wild-type HEK293 cells; assay type: in vitro ADME; details: for Uptake ratio (vs. wild‐type HEK293 cells): 2 minutes
T2 sequence (Q9Y6L6 1-691 V174A): T1 sequence (Q9Y6L6 1-691) with V174A
Summary of the method: (§1)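 HEK293 cells stably expressing an OATP1B1 variant, alongside wild-type HEK293, were seeded at 0.5–1.2 × 10⁵ cells/well on poly-D-lysine plates. They grew 48 h at 37°C and 5% CO₂ in DMEM with 10% FBS, 1% pyruvate, nonessential amino acids and GlutaMAX. Substrate was 1 µM (0.5 µM where footnoted) for 2 min, then four ice-cold buffer washes and methanol lysis with internal standard. Uptake ratio (transfected/wild-type) is expressed as % of OATP1B1*14 in the same experiment; n=3 determinations.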

OATP1B1*15 = target: T3, OATP1B1*15 (Homo sapiens, UniProt Q9Y6L6, N130D/V174A); experiment: as above; assay type: in vitro ADME; details: for Uptake ratio (vs. wild‐type HEK293 cells): 2 minutes
T3 sequence (Q9Y6L6 1-691 N130D/V174A): T1 sequence (Q9Y6L6 1-691) with N130D, V174A
Summary of the method: as §1

OATP1B1*14 = target: T4, OATP1B1*14 (Homo sapiens, UniProt Q9Y6L6, N130D/P155T); experiment: Uptake into OATP1B1 variant-transfected vs wild-type HEK293 cells; assay type: in vitro ADME; details: substrate 1 µM; for Uptake ratio as percentage of OATP1B1*14 in the same experiment: OATP1B1*14 (reference); for Uptake ratio (vs. wild‐type HEK293 cells): OATP1B1*14, 2 minutes
T4 sequence (Q9Y6L6 1-691 N130D/P155T): T1 sequence (Q9Y6L6 1-691) with N130D, P155T

[1] = Fasting plasma concentrations in healthy volunteers by SLCO1B1 genotype; details: for Plasma concentration, ratio to control (95% CI) / Plasma concentration, geometric mean (95% CI): fasting, adjusted for sex; for Mean fasting plasma concentration, lower in women than in men: women vs men, 356 healthy volunteers
OAT2 = target: T5, OAT2 (Homo sapiens, UniProt Q9Y694); experiment: Uptake into transporter-transfected vs wild-type HEK293 cells; assay type: in vitro ADME; details: cyclic guanosine monophosphate 0.5 µM, two to four minutes
T5 sequence (Q9Y694 1-548): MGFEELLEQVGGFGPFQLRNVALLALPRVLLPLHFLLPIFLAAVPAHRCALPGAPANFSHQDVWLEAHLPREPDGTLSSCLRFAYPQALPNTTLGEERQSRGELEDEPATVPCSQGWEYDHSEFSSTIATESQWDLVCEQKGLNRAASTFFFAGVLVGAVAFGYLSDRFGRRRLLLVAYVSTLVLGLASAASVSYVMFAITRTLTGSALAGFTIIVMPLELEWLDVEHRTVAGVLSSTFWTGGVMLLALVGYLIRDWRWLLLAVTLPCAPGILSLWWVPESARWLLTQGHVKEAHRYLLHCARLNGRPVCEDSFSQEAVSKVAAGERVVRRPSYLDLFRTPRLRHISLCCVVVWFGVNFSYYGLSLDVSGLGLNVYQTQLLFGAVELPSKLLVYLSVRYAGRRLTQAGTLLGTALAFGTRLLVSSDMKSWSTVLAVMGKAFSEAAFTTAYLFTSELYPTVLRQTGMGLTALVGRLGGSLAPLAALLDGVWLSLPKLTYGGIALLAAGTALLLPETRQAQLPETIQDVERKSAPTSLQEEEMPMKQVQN
Summary of the method: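 Transfected HEK293 lines were OAT2 and OCT1, each run against wild-type cells, seeded on poly-D-lysine plates. Culture was 48 h at 37°C in DMEM with 10% FBS plus 1% gentamycin, 1% sodium pyruvate and 50 µg/mL hygromycin B. Probes were cyclic GMP 0.5 µM (OAT2) and metformin 20 µM (OCT1), over 2–4 min; test compound was 1 µM for 2 min. After four ice-cold washes and methanol lysis, the uptake ratio versus wild-type and the ratio of ratios were derived; n=3 in one experiment.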

[2] = SLCO1B1 c.521 C/C genotype (n = 13)
[3] = SLCO1B1 c.521 T/C genotype (n = 113)
[4] = SLCO1B1 c.521 T/T genotype (control; n = 230)

## CC(C)n1c(/C=C/C(O)CC(O)CC(=O)O)c(-c2ccc(F)cc2)c2ccccc21 (stereo not drawn) [Fluvastatin, fluvastatin]
OATP1B1*1A
  Uptake ratio (vs. wild‐type HEK293 cells): 2.7 ± 0.1
OATP1B1*5; experiment 1, substrate 1 µM
  Uptake ratio as percentage of OATP1B1*14 in the same experiment: 56%
  Uptake ratio (vs. wild‐type HEK293 cells): 1.8 ± 0.2
OATP1B1*5; experiment 2, substrate 1 µM
  Uptake ratio as percentage of OATP1B1*14 in the same experiment: 61%
  Uptake ratio (vs. wild‐type HEK293 cells): 1.9 ± 0.1
OATP1B1*15; experiment 1, substrate 1 µM
  Uptake ratio as percentage of OATP1B1*14 in the same experiment: 47%
  Uptake ratio (vs. wild‐type HEK293 cells): 1.5 ± 0.1
OATP1B1*15; experiment 2, substrate 1 µM
  Uptake ratio as percentage of OATP1B1*14 in the same experiment: 48%
  Uptake ratio (vs. wild‐type HEK293 cells): 1.5 ± 0.1
OATP1B1*14; experiment 1
  Uptake ratio as percentage of OATP1B1*14 in the same experiment: 100%
  Uptake ratio (vs. wild‐type HEK293 cells): 3.2 ± 0.1
OATP1B1*14; experiment 2
  Uptake ratio as percentage of OATP1B1*14 in the same experiment: 100%
  Uptake ratio (vs. wild‐type HEK293 cells): 3.1 ± 0.1
OATP1B1*14; experiment 3
  Uptake ratio (vs. wild‐type HEK293 cells): 4.4 ± 0.1

## C[C@H](CCC(=O)NCC(=O)O)[C@H]1CC[C@H]2[C@@H]3[C@H](O)C[C@@H]4C[C@H](O)CC[C@]4(C)[C@H]3CC[C@]12C [GCDCA, Glycochenodeoxycholate]
[1]; C/C genotype (n = 13) vs T/T
  Plasma concentration, ratio to control (95% CI): 1.35 (0.865, 2.11)
[1]; [2]
  Plasma concentration, geometric mean (95% CI): 567 (367, 876) ng/mL
[1]; [3]
  Plasma concentration, geometric mean (95% CI): 378 (326, 438) ng/mL
[1]; [4]
  Plasma concentration, geometric mean (95% CI): 419 (378, 465) ng/mL
[1]; T/C genotype (n = 113) vs T/T
  Plasma concentration, ratio to control (95% CI): 0.900 (0.751, 1.08)
[1]
  Mean fasting plasma concentration, lower in women than in men: ~ 20%

## C[C@H](CCC(=O)NCC(=O)O)[C@H]1CC[C@H]2[C@@H]3CC[C@@H]4C[C@H](O)CC[C@]4(C)[C@H]3C[C@H](O)[C@]12C [GDCA, glycodeoxycholate]
[1]; C/C genotype (n = 13) vs T/T
  Plasma concentration, ratio to control (95% CI): 1.16 (0.675, 1.98)
[1]; [2]
  Plasma concentration, geometric mean (95% CI): 141 (83.3, 237) ng/mL
[1]; [3]
  Plasma concentration, geometric mean (95% CI): 124 (104, 149) ng/mL
[1]; [4]
  Plasma concentration, geometric mean (95% CI): 122 (107, 138) ng/mL
[1]; T/C genotype (n = 113) vs T/T
  Plasma concentration, ratio to control (95% CI): 1.02 (0.822, 1.27)
[1]
  Mean fasting plasma concentration, lower in women than in men: ~ 20%

## Nc1nc2c(ncn2[C@@H]2O[C@@H]3COP(=O)(O)O[C@H]3[C@H]2O)c(=O)[nH]1 [cyclic guanosine monophosphate]
OAT2
  Uptake ratio (vs. wild‐type HEK293 cells), probe: 23.6 ± 0.58

From article PMC7983942 (Clinical Pharmacology and Therapeutics, 2020)
